Positions of bridges follow the written chain, without caps; N, C: chain ends. Non-standard residues stand in square brackets, D forms with d. Residues, ends and D or L forms follow the SMILES beside them. NMeR = CN[C@@H](CCCNC(=N)N)C(=O)O; Pen = CC(C)(S)[C@H](N)C(=O)O
How the values were obtained:
Canis familiaris = species: Canis familiaris; experiment: Inhibition of platelet aggregation in canine platelet rich plasma induced by ADP; assay type: functional, Canis lupus familiaris
Procedure, shortened: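 Citrated canine PRP aggregation read optically by light transmittance. Peptide stock was 12 mM in 0.2 M acetic acid. Final 200 µM peptide and 10 µM ADP, pH 7.7, after 5-min preincubation with peptide.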

[1] = molecular target: T1, Integrin alpha-IIb/beta-3 (Homo sapiens, UniProt P05106+P08514); experiment: Tested for inhibition of fibrinogen binding to purified GPIIb/IIIa isolated from human platelets and reconstituted in liposomes
T1 sequence (P05106 27-788 limits assumed): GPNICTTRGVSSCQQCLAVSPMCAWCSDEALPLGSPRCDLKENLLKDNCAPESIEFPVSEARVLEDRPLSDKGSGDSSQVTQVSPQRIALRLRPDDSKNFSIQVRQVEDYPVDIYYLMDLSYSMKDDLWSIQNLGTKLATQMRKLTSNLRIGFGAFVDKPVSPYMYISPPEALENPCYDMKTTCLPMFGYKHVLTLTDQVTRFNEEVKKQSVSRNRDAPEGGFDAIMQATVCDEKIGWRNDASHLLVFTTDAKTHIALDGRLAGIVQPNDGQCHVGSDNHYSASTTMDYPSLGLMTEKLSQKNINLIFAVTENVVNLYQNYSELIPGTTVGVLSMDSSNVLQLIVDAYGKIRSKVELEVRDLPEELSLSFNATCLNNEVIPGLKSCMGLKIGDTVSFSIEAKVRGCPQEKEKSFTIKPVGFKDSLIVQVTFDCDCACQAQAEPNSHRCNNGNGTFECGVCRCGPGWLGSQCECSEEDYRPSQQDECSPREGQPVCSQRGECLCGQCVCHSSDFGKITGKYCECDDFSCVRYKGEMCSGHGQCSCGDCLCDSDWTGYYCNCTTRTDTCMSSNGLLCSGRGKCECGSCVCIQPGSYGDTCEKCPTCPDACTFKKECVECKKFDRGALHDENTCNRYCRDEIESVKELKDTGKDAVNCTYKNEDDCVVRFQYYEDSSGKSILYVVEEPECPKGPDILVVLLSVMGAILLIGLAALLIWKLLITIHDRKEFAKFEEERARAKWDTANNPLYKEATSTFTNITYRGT
T1 sequence (P08514 32-887 limits assumed): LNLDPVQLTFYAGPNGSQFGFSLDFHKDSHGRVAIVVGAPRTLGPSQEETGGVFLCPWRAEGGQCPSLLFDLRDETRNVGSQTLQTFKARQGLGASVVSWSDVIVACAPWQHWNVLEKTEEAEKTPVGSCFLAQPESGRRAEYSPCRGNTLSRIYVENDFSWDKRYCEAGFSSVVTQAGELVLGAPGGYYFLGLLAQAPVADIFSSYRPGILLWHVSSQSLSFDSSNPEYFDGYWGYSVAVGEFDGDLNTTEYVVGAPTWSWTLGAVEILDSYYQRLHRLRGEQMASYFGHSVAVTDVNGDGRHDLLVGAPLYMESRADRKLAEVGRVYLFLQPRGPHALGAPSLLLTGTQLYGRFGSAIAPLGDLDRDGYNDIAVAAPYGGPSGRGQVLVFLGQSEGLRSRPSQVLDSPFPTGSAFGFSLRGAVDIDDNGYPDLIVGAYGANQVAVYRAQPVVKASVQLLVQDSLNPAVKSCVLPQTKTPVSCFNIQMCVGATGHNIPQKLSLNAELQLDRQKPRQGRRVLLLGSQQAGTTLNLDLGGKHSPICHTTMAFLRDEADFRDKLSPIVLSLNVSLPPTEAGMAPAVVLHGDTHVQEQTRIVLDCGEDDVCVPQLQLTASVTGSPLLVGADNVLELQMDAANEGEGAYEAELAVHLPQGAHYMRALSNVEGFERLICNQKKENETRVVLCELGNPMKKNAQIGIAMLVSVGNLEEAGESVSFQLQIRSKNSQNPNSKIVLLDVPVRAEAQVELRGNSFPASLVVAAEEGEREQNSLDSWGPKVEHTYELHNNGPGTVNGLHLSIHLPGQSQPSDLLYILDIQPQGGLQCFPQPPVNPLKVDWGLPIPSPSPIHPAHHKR
T1 sequence (P08514 891-1039 limits assumed): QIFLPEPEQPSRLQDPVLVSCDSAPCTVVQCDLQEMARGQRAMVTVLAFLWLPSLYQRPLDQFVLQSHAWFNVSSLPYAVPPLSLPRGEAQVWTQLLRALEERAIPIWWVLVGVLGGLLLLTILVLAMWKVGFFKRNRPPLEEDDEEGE
Procedure, shortened: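 Displacement of [¹²⁵I]fibrinogen from purified human platelet GPIIb/IIIa incorporated into phospholipid vesicles. Values without statistical limits come from a single determination.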

[2] = molecular target: T1, Integrin alpha-IIb/beta-3; experiment: Inhibition of [3H]-SKF- 107260 binding to purified GPIIb/IIIa from human platelets reconstituted in liposomes
Procedure, shortened: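 Competition binding on filter wells precoated with 10 µg/mL polylysine. Reaction started with 0.5 µg lectin-purified receptor, incubated 1 h at room temperature, filtered, washed in ice-cold buffer, scintillation counted. IC50 from nonlinear least-squares fit; Ki by Cheng–Prusoff. Mean of quadruplicates, single experiment.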

| SMILES | IC50 (Canis familiaris; Canis lupus familiaris, Plasma) [nM] | Ki [1] [nM] | Ki [2] [nM] | IC50 (Canis familiaris) [nM] |
| --- | --- | --- | --- | --- |
| CN1C(=O)[C@@H]2CCCN2C(=O)c2ccccc2SSc2ccccc2NC(=O)[C@H](CC(=O)O)NC(=O)CNC(=O)[C@@H]1CCCN=C(N)N | 1010 | 820 |  |  |
| CC(=O)N[C@@H]1C(=O)N(C)[C@@H](CCCN=C(N)N)C(=O)NCC(=O)N[C@@H](CC(=O)O)C(=O)N[C@H](C(N)=O)C(C)(C)SSC1(C)C (single isomer, unassigned) | 370 | 2.5 |  |  |
| CC(=O)N[C@@H]1CSSC(C)(C)[C@H](C(N)=O)NC(=O)C(CC(=O)O)NC(=O)CNC(=O)C(CCCN=C(N)N)NC1=O (single isomer, unassigned; 31) |  | 3000 |  | 20300 |

More lines, in order of falling IC50 (Canis familiaris; Canis lupus familiaris, Plasma), values ahead:

| IC50 (Canis familiaris; Canis lupus familiaris, Plasma) [nM] | Ki [1] [nM] | Ki [2] [nM] | IC50 (Canis familiaris) [nM] | SMILES |
| --- | --- | --- | --- | --- |
| 360 |  | 102 |  | CC(=O)N[C@H]1CSSC(C)(C)[C@@H](C(N)=O)NC(=O)[C@H](CC(=O)O)NC(=O)CNC(=O)[C@H](CCCN=C(N)N)N(C)C1=O |
| 290 | 27 |  |  | N=C(N)NCCC[C@@H]1NC(=O)c2ccccc2SSc2ccccc2NC(=O)[C@H](CC(=O)O)NC(=O)CNC1=O (single isomer, unassigned) |
| 150 | 20 |  |  | CC(=O)N[C@H]1CSSC(C)(C)[C@@H](C(N)=O)NC(=O)[C@H](CC(=O)O)NC(=O)CNC(=O)[C@H](CCCN=C(N)N)N(C)C(=O)CN(C)C1=O (single isomer, unassigned) |
| 120 | 4.8 |  |  | CN1C(=O)[C@@H](N)CSSC(C)(C)[C@@H](C(=O)O)NC(=O)[C@H](CC(=O)O)NC(=O)CNC(=O)[C@@H]1CCCN=C(N)N (H-C[NMeR]GD[Pen]-OH; disulfide 1-5) |

— ChEMBL document CHEMBL1127669, “Conformationally constrained peptides and semipeptides derived from RGD as potent inhibitors of the platelet fibrinogen receptor and platelet aggregation” (J Med Chem, 1994)
